A short description of series [1]: folding enthalpy; higher = less favourable; fluorescence melt of hairpins on a sequencing array, two-state fit. The note with it: sodium 0.088 M. The procedure, abridged:
(§1)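 Folding enthalpy and melting temperature come from bootstrapped two-state fits to Cy3 fluorescence of library hairpins carrying annealed Cy3 and quencher oligos on a sequenced MiSeq flow cell. Imaging was done in 50 mM Na-HEPES pH 8.0, 25 mM NaCl, stepping by 2.5 °C up to 60 °C, and signals were normalised to pre-quench Cy3 and to control constructs. Results of four replicates were combined by inverse variance, and fitted temperatures were raised by 9.35 °C to match UV melts.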

Series [2] can be described thus: melting temperature; fluorescence melt of hairpins on a sequencing array, two-state fit, raised by 9.35 °C to match UV melts. Conditions: sodium 0.088 M. The procedure, abridged: as §1

In the case of GATCTCCGATGAGATC ((((((....)))))), in series [1], the folding enthalpy was -31.3 kcal/mol. Also, the Tm in series [2] came to 50.7 °C.

Take GGGCAGCGAAAGCTTCCC (((.(((....))).))): the folding enthalpy in series [1] was -38.7 kcal/mol. Also, the Tm in series [2] was 55.8 °C.

Turning to CGTACGGAAACGTTTACG ((((((....)))..))), the folding enthalpy in series [1] was -16 kcal/mol. Besides, in series [2], the Tm was 37.3 °C.

On to CGCGTACGGAAACGTGCG (((..(((....)))))), for which the folding enthalpy in series [1] was -23.7 kcal/mol. Also, the Tm in series [2] was found to be 50 °C.

For GTTACGGGAAACCGTGAC ((.((((....)))).)), in series [1], the folding enthalpy is -29.8 kcal/mol. For the same sequence, the Tm in series [2] was determined as 49.8 °C.

Take GGCAATCGAAAGATCGCC (((.(((....))).))): in series [1], the folding enthalpy was -34.7 kcal/mol. Moreover, the Tm in series [2] came to 51 °C.

As to GCTCGACGAAAGTCAAGC (((.(((....))).))), in series [1], the folding enthalpy is -27.7 kcal/mol. Besides, the Tm in series [2] came out at 51.8 °C.

As for GCGGTCGGAAACGACTGC ((.((((....)))).)), the folding enthalpy in series [1] was -41.5 kcal/mol. Also, the Tm in series [2] stood at 64.2 °C.

With GGGACCGGAAACGATCCC ((((.((....)).)))), in series [1], the folding enthalpy was -45.8 kcal/mol. Further, the Tm in series [2] came out at 50.8 °C.

GTAGGCGAAAGCCGGTAC ((((((....)))..))): the folding enthalpy in series [1] is -10.7 kcal/mol. Moreover, in series [2], the Tm worked out at 42.2 °C.

GCGAAATCTCGC ((((....)))): in series [1], the folding enthalpy is -20.3 kcal/mol. In series [2], the Tm came to 45.2 °C.

GTAATCGGAAACGATCAC ((.((((....)))).)): the folding enthalpy in series [1] was -25 kcal/mol. In addition, the Tm in series [2] was determined as 33.9 °C.

In the case of GTGACTGGAAACGGTTAC ((.((.(....).)).)), in series [1], the folding enthalpy was -8.77 kcal/mol. Also, the Tm in series [2] is 36.9 °C.

On to GCTTGGCGAAAGCCATGC ((.((((....)))).)), for which the folding enthalpy in series [1] is -27.2 kcal/mol. Further, the Tm in series [2] turned out to be 65.4 °C.

With GCAGACGAAAGTCCGTGC ((((((....)))..))), the folding enthalpy in series [1] is -15.1 kcal/mol. Also, the Tm in series [2] was found to be 38.6 °C.

As for GATCGCTGGGCGATC ((((((...)))))), in series [1], the folding enthalpy was -35.6 kcal/mol. In addition, the Tm in series [2] stood at 68.8 °C.

In the case of GGACCCGAAAGGGGCTCC ((((((....)))..))), the folding enthalpy in series [1] was -9.41 kcal/mol. For the same sequence, in series [2], the Tm was determined as 56.5 °C.

Take GCACCAGAAATGGTGC ((((((....)))))): the folding enthalpy in series [1] is -35.6 kcal/mol. In series [2], the Tm turned out to be 67.8 °C.

GCTTGGGAAACCAAGC ((((((....)))))): the folding enthalpy in series [1] was -35.7 kcal/mol. In series [2], the Tm came out at 62.7 °C.

With GATCTACGCGTAGATC ((((((....)))))), the folding enthalpy in series [1] was -52.1 kcal/mol. In series [2], the Tm amounted to 55.5 °C.

As to GCGCGTGGAAACATGCGC ((((.((....)).)))), in series [1], the folding enthalpy was -40.2 kcal/mol. Besides, the Tm in series [2] is 67.9 °C.

CGGTTTCGGAAACGACCG (((..(((....)))))): the folding enthalpy in series [1] was -17.1 kcal/mol. Besides, the Tm in series [2] worked out at 38 °C.

As to CGAGCCGGAAACGGATCG (((.(((....))).))), in series [1], the folding enthalpy was -41.2 kcal/mol. Also, in series [2], the Tm is 61.7 °C.

With GCACACGAAAGTGCATGC ((((((....)))..))), the folding enthalpy in series [1] was -14.4 kcal/mol. Besides, the Tm in series [2] turned out to be 42.1 °C.

On to GTTGGCCGAAAGGCTAAC (((.(((....))).))), for which, in series [1], the folding enthalpy is -28.6 kcal/mol. Moreover, the Tm in series [2] stood at 58.3 °C.

As for GGGGTCGGAAACGACCTC (.(((((....))))).), the folding enthalpy in series [1] is -14.1 kcal/mol. Besides, the Tm in series [2] came to 61.4 °C.

With GATCCGGACCGGATC ((((((...)))))), the folding enthalpy in series [1] is -34.6 kcal/mol. In series [2], the Tm is 57.3 °C.

Turning to GGCAACGGAAACACTGCC ((((..(....)..)))), the folding enthalpy in series [1] is -15 kcal/mol. The Tm in series [2] worked out at 29.7 °C.

For GATCTTGTCAAGATC ((((((...)))))), the folding enthalpy in series [1] was -34.2 kcal/mol. Also, in series [2], the Tm came to 47.4 °C.

In the case of GTTCCTCGAAAGAGAAAC (((.(((....))).))), the folding enthalpy in series [1] is -20.3 kcal/mol. In addition, the Tm in series [2] amounted to 38.1 °C.

For GATCATATGAATGATC ((((((....)))))), in series [1], the folding enthalpy is -31.7 kcal/mol. The Tm in series [2] amounted to 45.7 °C.

With GAGTAGGGAAACCCACTC ((((.((....)).)))), the folding enthalpy in series [1] was -32 kcal/mol. Further, the Tm in series [2] was determined as 39.6 °C.

As for GGCATGGGAAACCATACC ((.((((....)))).)), the folding enthalpy in series [1] was -26.2 kcal/mol. For the same sequence, the Tm in series [2] amounted to 41 °C.

Turning to GGAGAAGCGAAAGCTTCC (((..(((....)))))), in series [1], the folding enthalpy was -9.26 kcal/mol. Also, in series [2], the Tm was determined as 42.7 °C.

Turning to GGGCGGGGAAACTCGCCC (((((.(....).))))), the folding enthalpy in series [1] was -41.3 kcal/mol. Also, in series [2], the Tm worked out at 67.4 °C.

With CCTTCGAAAGAAGG (((((....))))), the folding enthalpy in series [1] is -20.7 kcal/mol. Also, in series [2], the Tm came out at 55.2 °C.

With GATCGCACATGCGATC ((((((....)))))), the folding enthalpy in series [1] is -39.8 kcal/mol. In addition, the Tm in series [2] came to 68.3 °C.

For the origin of these results see the array DNA melting data of Ke et al. (doi:10.1101/2024.01.08.574731).
